Compound activity from PubChem.
An excerpt weighted towards active compounds, which were near 1.5% of everything screened.
Wnt act: Wnt/beta-catenin pathway activators, primary screen, cell-based, plate reader, single point; Wnt/beta-catenin reporter cell assay, activator; activation, % at 9.35 µM; AID 743398, 2014; 300,000 compounds, 1.2% hits; in the data active = activation above about 30%, passing the limit was not always enough; inconclusive = no clear call, values can overlap the other calls;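 note: 0% = neutral control wells and 100% = positive control wells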
Cneo AK release: Cryptococcus neoformans cell lysis inducers, primary screen, AK release luminescence, single concentration; 360,000 compounds, 0.2% hits; C. neoformans lysis, adenylate kinase release luminescence, 4 h; normalised: neutral wells 0, clomiphene wells 100; AID 651654, 2012; lysis activity, % at 15 µM;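 active = mean lysis activity across replicates of at least 80%, whatever share of replicates individually reach that level; inactive = mean lysis activity below 80%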
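Schedule: static 4 h at 37 °C with compound, 1 h detection; system: C. neoformans cells; benchmarks: Clomiphene as positive control; buffer or medium: fresh YPD medium; measure: luminescence rise reflecting yeast cell lysis; measured by: luminescent adenylate kinase detection reagent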
PGC1a acetyl inh: inhibitors of PGC1a acetylation signal, primary screen, cell-based, U2OS, AlphaScreen, inhibitor mode; 350,000 compounds, 0.17% hits; inhibition, % at 15.6 µM; AID 651687, 2012; AlphaScreen anti-acetyl-lysine; with virally co-expressed GCN5 acetyltransferase;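 active = every replicate shows inhibition of at least 40%; inconclusive = mean inhibition at least 40% but some replicate below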;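 note: 0% = neutral control wells and 100% = positive control wells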
MITF TRPM1 HTS: activators of MITF-driven TRPM1 promoter reporter, primary screen, cell-based, SK-MEL-5, luciferase, single point; SK-MEL-5 TRPM1-promoter luciferase, 24 h; % of positive control, neutral wells = 0; activation, % at 12.5 µM; 300,000 compounds, 0.75% hits; AID 588334, 2011;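 active = mean activation of at least 80% with every replicate also reaching 80%; inconclusive = mean reaches 80% but some replicate falls short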;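 note: 0% = neutral control wells and 100% = parthenolide positive control wells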
Starred values were filed as active, the others as inactive; ? = inconclusive; · = not tested or not shown.

SMILES | Wnt act | Cneo AK release | PGC1a acetyl inh | MITF TRPM1 HTS
O=C(COc1ccccc1Cl)NC(=O)NC1CCCC1 | · | 0 | 7 | 97*
COc1cc(OC)cc(C(=O)Nc2cccc(-c3ccc(N4CCOCC4)nn3)c2)c1 | 20 | -1 | -4 | 101*
C[C@@H]1CN([C@H](C)CO)C(=O)Cc2cc(NC(=O)Cc3cn(C)c4ccccc34)ccc2O[C@@H]1CN(C)S(=O)(=O)c1ccc(Cl)cc1 | · | · | -6 | ·
Oc1ccccc1C=NNC(=S)Nc1ccc(F)cc1 | 12 | -4 | 6 | -3
Cc1ccc(S(=O)(=O)N[C@H]2C=C[C@@H](CC(=O)N3CCN(c4ccccc4)CC3)O[C@H]2CO)cc1 | · | 2 | 0 | ·
Oc1[nH]c2ccccc2c1N=Nc1cccc(Cl)c1 | 17 | -4 | -8 | 35
CCCNC(=O)N1C[C@H](O)COC[C@@H]2O[C@H](CC(=O)N3CCN(C)CC3)CC[C@H]21 | · | -1 | 11 | ·
C[C@H]1CN([C@@H](C)CO)C(=O)Cc2cc(NC(=O)NC3CCCCC3)ccc2O[C@H]1CN(C)Cc1ccncc1 | · | 12 | 3 | ·
Cc1ccc(S(=O)(=O)N[C@@H]2CCCN(Cc3cccc(OCCO)c3)C2)cc1 | · | 85* | -45 | ·
Nc1ccccc1C(=O)NN=Cc1cccc([N+](=O)[O-])c1 | 39* | -8 | -8 | ·
NC(=O)c1cc(Cl)ccc1OCC(=O)Nc1ccc2c(c1)OCO2 | 68* | -4 | -12 | 57
COc1ccc(N2CCN(C(=O)c3cc(=O)[nH]c4ccccc34)CC2)cc1 | -2 | · | 4 | -13
CCC(=O)N(C)C[C@H]1Oc2ncc(C#CCc3ccccc3)cc2C(=O)N([C@H](C)CO)C[C@@H]1C | · | 0 | -11 | ·
COc1ccc(S(=O)(=O)Nc2ccc3c(c2)C(=O)N([C@H](C)CO)C[C@@H](C)[C@H](CN(C)S(=O)(=O)c2ccc(OC)cc2)OCCCC[C@H](C)O3)cc1 | · | 1 | 1 | ·
CS(=O)(=O)N1CCN(c2ccc(NC(=O)c3ccc(Br)o3)cc2)CC1 | 57* | 0 | 2 | ?
C[n+]1c(/C=C/c2ccc(O)cc2)ccc2ccccc21 | 24 | -2 | 1 | 30
COCCNC(=O)C[C@H]1C[C@@H]2c3cc(N(C)C)ccc3O[C@@H]2[C@@H](CO)O1 | · | -4 | 5 | ·
C[C@H](CO)N1C[C@H](C)[C@@H](CN(C)Cc2ccncc2)OCCCC[C@H](C)Oc2ccc(NC(=O)NC3CCCCC3)cc2C1=O | · | 111* | 11 | ·
Cc1cc(OCC(=O)NNC(=O)c2cnccn2)cc(C)c1Cl | -4 | 1 | 85* | 0
O=C(Nc1nnc(C2CCCCC2)s1)c1cccs1 | 58* | 4 | · | ·
COc1ccccc1C1CC(c2ccc(Br)cc2)=NN1C(=O)c1cccnc1 (configuration not stated) | -10 | · | · | -24
Fc1cccc(-c2ccc(C3[C@@H]4CN(Cc5cccnc5)C[C@H]3N4)cc2)c1 (some centres not stated) | · | · | -37 | ·
CO[C@@H](CN(C)S(=O)(=O)c1ccc(F)cc1)[C@H](C)CN([C@@H](C)CO)S(=O)(=O)c1cccc(Cl)c1 | · | -3 | -8 | ·
CCOC(=O)c1ccc(NC(=O)N2CCCCC2)cc1 | · | -4 | 1 | 101*
CC(C)NC(=O)NCC[C@@H]1CC[C@H](NC(=O)Nc2ccccc2)[C@H](CO)O1 | · | 11 | -3 | ·
SMILES | Wnt act | Cneo AK release | PGC1a acetyl inh | MITF TRPM1 HTS
Cc1ccc(/C(N)=N/OC(=O)CSc2ccccc2)cc1 | ? | · | · | -5
COc1ccc(-c2cnn(-c3ccccc3)c2N)cc1OC | · | -4 | 15 | 8
CC(=O)N1N=C(c2ccccc2)CC1c1cn(C)c2ccccc12 (configuration not stated) | 90* | -2 | -27 | -7
CO[C@@H]1CN(C)C(=O)c2ccc(NC(=O)c3ccc(Oc4ccccc4)cc3)cc2OC[C@@H](C)N(C(C)=O)C[C@H]1C | · | · | -52 | ·
CO[C@H]1CN(C)C(=O)c2ccc(NC(=O)c3nc4ccccc4s3)cc2OC[C@H](C)N(Cc2cncnc2)C[C@@H]1C | · | -3 | 0 | ·
Cc1ccc(NC(=O)c2cc(-c3cccs3)on2)cc1 | 56* | 0 | 13 | ·
Oc1ccc(/C=N/Nc2ccc(C(F)(F)F)cn2)c(O)c1 | 5 | · | · | -1
Cn1c(=O)c2c(nc(NCc3cccnc3)n2Cc2cccc(C(F)(F)F)c2)n(C)c1=O | · | -3 | -13 | -7
O=C(/C=C/c1cccs1)Nc1ccc([N+](=O)[O-])cc1 | 31* | · | -17 | 68
Cc1ccc(S(=O)(=O)N(C)C[C@H]2Oc3ccc(NS(=O)(=O)c4cn(C)cn4)cc3CC(=O)N([C@@H](C)CO)C[C@@H]2C)cc1 | · | · | 0 | ·
N#C/C(=C\c1ccc(Sc2ccccc2)o1)c1nc2ccccc2[nH]1 | -3 | -3 | 5 | 121*
COc1cccc(NC(=O)COC(=O)c2c(F)cccc2F)c1 | · | 4 | · | -11
O=C(Nc1ccc(-c2nc3ncccc3o2)cc1)c1ccco1 | 27 | · | · | 104*
COc1ccccc1Nc1nc2ccccc2n2cnnc12 | 2 | -3 | -9 | 29
CCC(=O)c1ccc(N2CCC(C)CC2)c(F)c1 | 8 | 4 | -2 | 71
Cc1ccc2nc(SCC(=O)Nc3ccc(Cl)cc3)nc(=O)n2c1 | 0 | -3 | · | 8
COc1ccc(CNC(=O)C[C@@H]2CC[C@@H](NC(=O)Nc3ccc4c(c3)OCO4)[C@H](CO)O2)cc1 | · | 2 | -9 | ·
Cc1[nH]n(-c2cccc(Cl)c2)c(=O)c1C=NCc1ccco1 | 8 | · | · | 105*
N#CC(Cc1ccc(OC(F)F)cc1)c1nc2ccccc2[nH]1 (configuration not stated) | 25 | -2 | 7 | 91*
CO[C@@H]1CN(C)C(=O)c2cc(NC(=O)C3CCOCC3)ccc2OC[C@H](C)NC[C@H]1C | · | 2 | 3 | ·
Cc1ccc(-c2nc(C=Nc3ccccc3)c(O)o2)cc1 | 3 | · | · | 43
Cc1ccc(C)c(CNC(=O)Nc2ccccc2)c1 | 3 | · | -2 | 86*
O=C(NCc1ccc(F)cc1)C1C2C=CC3(CN(Cc4cccnc4)C(=O)C13)O2 (configuration not stated) | · | 116* | 3 | 4
CO[C@@H]1CN(C)C(=O)c2cc(NC(=O)C3CCOCC3)ccc2OC[C@H](C)NC[C@@H]1C | · | 102* | -10 | ·
CCCC(=O)N1CCC1(C)C(=O)Nc1cc(-c2ccccc2)nn1C (configuration not stated) | 33* | -2 | 18 | ·
O=C(Nc1ccccc1Br)c1ccc(N2CCCC2=O)cc1 | 37* | -1 | · | 87*
